# Experimental data as given in ChEMBL document CHEMBL2203173 (J Med Chem, 2012).
# System: Mus musculus
# Assay: Toxicity in BALB/c nu/nu mouse xenografted with human DMS53 cells assessed as change in lung weight at 7.5 mg/kg, po administered for 3 times a week measured after 20 days
# Type: organism-based, DMS-53
# Parameters: dose 7.5 mg/kg, route oral
# Conditions: in vivo, 480 h
# Procedure, shortened: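 Nude mice bearing DMS-53 xenografts gavaged 3 times/week for 20 days, vehicle 30% propylene glycol/saline, vehicle controls, n = 6-11 mice/condition. Sacrifice on day 20. Organ weights and hematological indices recorded. Spleen, kidney, liver, heart, lungs and brain examined histologically, hearts stained with Gomori Trichrome for fibrosis.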
smiles,measurement,value
CCN(C)C(=S)NN=C(c1ccccn1)c1ccccn1.Cl,Activity,Non-toxic
